According to ChEMBL document CHEMBL1125569, “5-HT3 receptor antagonists. 1. New quinoline derivatives” (J Med Chem, 1992):
pKi: −log10 of the molar value.

Tests used:
[1] = biological target: T1, Serotonin 3 (5-HT3) receptor (Rattus norvegicus, UniProt P35563+Q9JJ16); assay: Ability to displace [3H]quipazine binding to 5-hydroxytryptamine 3 receptor sites in NG 108-15.; assay type: protein-complex assay
T1 sequence (P35563 whole entry): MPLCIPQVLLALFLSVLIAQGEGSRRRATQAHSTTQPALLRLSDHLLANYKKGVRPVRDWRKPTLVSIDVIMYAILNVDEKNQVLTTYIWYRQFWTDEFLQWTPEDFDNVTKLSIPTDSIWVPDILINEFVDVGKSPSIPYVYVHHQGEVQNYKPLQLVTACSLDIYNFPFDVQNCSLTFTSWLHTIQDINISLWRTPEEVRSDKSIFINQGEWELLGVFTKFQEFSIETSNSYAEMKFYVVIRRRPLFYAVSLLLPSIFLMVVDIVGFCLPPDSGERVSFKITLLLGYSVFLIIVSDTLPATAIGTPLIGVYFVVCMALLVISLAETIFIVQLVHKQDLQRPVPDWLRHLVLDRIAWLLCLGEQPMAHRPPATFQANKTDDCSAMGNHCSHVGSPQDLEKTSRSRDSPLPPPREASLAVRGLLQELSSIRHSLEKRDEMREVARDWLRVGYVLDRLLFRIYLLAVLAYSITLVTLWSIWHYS
T1 sequence (Q9JJ16 whole entry): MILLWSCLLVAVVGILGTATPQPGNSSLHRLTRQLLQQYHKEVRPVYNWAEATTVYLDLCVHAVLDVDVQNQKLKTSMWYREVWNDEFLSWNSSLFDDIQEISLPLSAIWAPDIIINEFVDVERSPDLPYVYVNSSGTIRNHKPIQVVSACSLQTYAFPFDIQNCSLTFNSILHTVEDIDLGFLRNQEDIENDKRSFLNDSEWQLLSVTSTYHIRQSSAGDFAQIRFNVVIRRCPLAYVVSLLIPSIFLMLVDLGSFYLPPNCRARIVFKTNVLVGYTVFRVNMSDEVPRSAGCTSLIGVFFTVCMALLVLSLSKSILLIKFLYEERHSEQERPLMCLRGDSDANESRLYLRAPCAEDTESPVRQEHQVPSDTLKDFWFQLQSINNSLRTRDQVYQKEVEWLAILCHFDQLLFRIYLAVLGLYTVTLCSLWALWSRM
Method in brief: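 Membranes from 3 × 10^6 NG 108-15 cells in 20 mM Tris-HCl pH 7.5 with 154 mM NaCl. Incubated with 2 nM [3H]quipazine and varying test concentrations, 37 °C for 60 min. Stopped with ice-cold buffer, then GF/C filtration and scintillation counting. Nonspecific binding defined with 10 μM MDL 72222. […] Mean ± SEM, n = 3.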

[2] = biological target: Serotonin 3 (5-HT3) receptor (Rattus norvegicus) (UniProt P35563+Q9JJ16); assay: Inhibition of 5-HT induced bradycardia [Benzold-Jarisch (BJ) reflex test] in rats at 5 min administered intravenously; assay type: functional
Method in brief: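 Male Wistar rats (230–330 g) under urethane (1.25 g/kg ip), tracheal cannula. Blood pressure taken from the left carotid, heart rate from the pressure trace. Compounds given iv via jugular vein. Bezold-Jarisch reflex evoked by bolus iv 5-HT 30 μg/kg, with challenges every 12 min. ED50 is the dose halving 5-HT bradycardia, by linear regression, 4 rats.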

[3] = biological target: T1, Serotonin 3 (5-HT3) receptor; assay: Compound was evaluated for its ability to displace [3H]quipazine binding to 5-hydroxytryptamine 3 receptor sites in NG 108-15.; assay type: protein-complex assay
Rattus norvegicus = organism: Rattus norvegicus; assay: animal or person; assay type: functional; details: 5 min

CCCOc1cc(C(=O)OC2CC3CCC(C2)N3C)c2ccccc2n1 (stereo not drawn)
pKi [1]: 9.49
ED50 [2]: 6.78 mg/kg

CCCOc1cc(C(=O)NC2CC3CCC(C2)N3C)c2ccccc2n1 (stereo not drawn)
pKi [1]: 7.38

CN1C2CCC1CC(OC(=O)c1ccnc3ccccc13)C2 (stereo not drawn)
pKi [3]: 8.15

CC(C)CCn1c(=O)cc(C(=O)OC2CC3CCC(C2)N3C)c2ccccc21 (stereo not drawn)
pKi [1]: 8.82
ED50 [2]: 0.059 mg/kg

CN1C2CCC1CC(OC(=O)c1cc(=O)n(-c3ccccc3)c3ccccc13)C2 (stereo not drawn)
pKi [1]: 9.29
ED50 [2]: 0.044 mg/kg

CCCCCCOc1cc(C(=O)OC2CC3CCC(C2)N3C)c2ccccc2n1 (stereo not drawn)
pKi [1]: 8.49
ED50 [2]: 7.68 mg/kg

CCCCn1c(=O)cc(C(=O)OC2CC3CCC(C2)N3C)c2ccccc21 (stereo not drawn)
pKi [1]: 9.17
ED50 [2]: 0.041 mg/kg

CCCCOc1cc(C(=O)NC2CC3CCC(C2)N3C)c2ccccc2n1 (stereo not drawn)
pKi [1]: 7.72

CN1C2CCC1CC(NC(=O)c1cc(O)nc3ccccc13)C2 (stereo not drawn)
pKi [1]: < 7.00

Cc1nccn1CC1CCc2c(c3ccccc3n2C)C1=O (stereo not drawn) [ONDANSETRON]
ED50 (Rattus norvegicus): 0.021 mg/kg

COc1cc(C(=O)OC2CC3CCC(C2)N3C)c2ccccc2n1 (stereo not drawn)
pKi [1]: 9.24
ED50 [2]: 5.64 mg/kg

CCCCOc1cc(C(=O)OC2CC3CCC(C2)N3C)c2ccccc2n1 (stereo not drawn)
pKi [1]: 9.41
ED50 [2]: 0.2 mg/kg

CC(C)n1c(=O)cc(C(=O)OC2CC3CCC(C2)N3C)c2ccccc21 (stereo not drawn)
pKi [1]: 10.49
ED50 [2]: 0.081 mg/kg

CCCCN1C(=O)CC(C(=O)OC2CC3CCC(C2)N3C)c2ccccc21 (stereo not drawn)
pKi [1]: 8.06

CCCCCOc1cc(C(=O)OC2CC3CCC(C2)N3C)c2ccccc2n1 (stereo not drawn)
pKi [1]: 9.07
ED50 [2]: 1.13 mg/kg

CCCCCn1c(=O)cc(C(=O)OC2CC3CCC(C2)N3C)c2ccccc21 (stereo not drawn)
pKi [1]: 9.02
ED50 [2]: 0.059 mg/kg

CCOc1cc(C(=O)OC2CC3CCC(C2)N3C)c2ccccc2n1 (stereo not drawn)
pKi [1]: 9.06
ED50 [2]: 0.07 mg/kg

CC(C)Cn1c(=O)cc(C(=O)OC2CC3CCC(C2)N3C)c2ccccc21 (stereo not drawn)
pKi [1]: 9.33
ED50 [2]: 0.069 mg/kg

CCCCn1c(=O)cc(C(=O)OC2CC3CCC(C2)N3C)c2cc(C)ccc21 (stereo not drawn)
pKi [1]: 7.36

CN1C2CCC1CC(OC(=O)c1cc(O)nc3ccccc13)C2 (stereo not drawn)
pKi [3]: 8.36
ED50 (Rattus norvegicus): 0.017 mg/kg

CC(C)COc1cc(C(=O)OC2CC3CCC(C2)N3C)c2ccccc2n1 (stereo not drawn)
pKi [1]: 9.36
ED50 [2]: 0.24 mg/kg

CCCCn1c(=O)cc(C(=O)NC2CC3CCC(C2)N3C)c2ccccc21 (stereo not drawn)
pKi [1]: 7.22

CN1C2CCC1CC(OC(=O)c1cc(=O)n(Cc3ccccc3)c3ccccc13)C2 (stereo not drawn)
pKi [1]: 8.89

CCn1c(=O)cc(C(=O)OC2CC3CCC(C2)N3C)c2ccccc21 (stereo not drawn)
pKi [1]: 8.96
ED50 [2]: 0.022 mg/kg

CN1C2CCC1CC(NC(=O)c1ccnc3ccccc13)C2 (stereo not drawn)
pKi [1]: < 7.00

CN1C2CCC1CC(OC(=O)c1cc(=O)n(C)c3ccccc13)C2 (stereo not drawn)
pKi [1]: 8.59
ED50 [2]: 0.18 mg/kg

CCCCn1c(=O)c(CC)c(C(=O)NC2CC3CCC(C2)N3C)c2ccccc21 (stereo not drawn)
pKi [1]: < 7.00

CCCCn1c(=O)c(CC)c(C(=O)OC2CC3CCC(C2)N3C)c2ccccc21 (stereo not drawn)
pKi [1]: 6.80

CC(C)Oc1cc(C(=O)NC2CC3CCC(C2)N3C)c2ccccc2n1 (stereo not drawn)
pKi [1]: 7.28

CCCn1c(=O)cc(C(=O)NC2CC3CCC(C2)N3C)c2ccccc21 (stereo not drawn)
pKi [1]: 7.17

CN1C2CCC1CC(NC(=O)c1cc(=O)n(C)c3ccccc13)C2 (stereo not drawn)
pKi [1]: < 7.00

CC(C)Oc1cc(C(=O)OC2CC3CCC(C2)N3C)c2ccccc2n1 (stereo not drawn)
pKi [1]: 9.51
ED50 [2]: 1.62 mg/kg

CN1C2CCC1CC(NC(=O)c1cc(=O)n(-c3ccccc3)c3ccccc13)C2 (stereo not drawn)
pKi [1]: 7.20

CCCCCCn1c(=O)cc(C(=O)OC2CC3CCC(C2)N3C)c2ccccc21 (stereo not drawn)
pKi [1]: 8.96

CCCn1c(=O)cc(C(=O)OC2CC3CCC(C2)N3C)c2ccccc21 (stereo not drawn)
pKi [1]: 9.35
ED50 [2]: 0.33 mg/kg
